Experimental data: ChEMBL document CHEMBL1122803, “Folate antagonists. 22. Antimalarial and antibacterial effects of 2,4-diamino-6-quinazolinesulfonamides” (1984)
≈ marks a conversion by molar mass, not a printed value.

What was measured:
Plasmodium berghei [1] = assay: Antimalarial activity as survivor numbers at day 60 for drug-sensitive Plasmodium berghei infected mice (Mus musculus) at 80 mg/kg subcutaneous dose over 72 hr; assay type: functional
Summary of the method: (§1)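 Mice infected with drug-sensitive P. berghei got one subcutaneous dose in sesame or peanut oil 72 h postinfection. Read-out is the number of mice alive at 60 days postinfection, termed "cured", without subinoculation to confirm parasitological cure. Groups of five per dose, or 10 where indicated.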

Plasmodium berghei [2] = assay: Antimalarial activity as toxic deaths 2-5 days post infection for drug-sensitive Plasmodium berghei infected mice (Mus musculus) at 320 mg/kg subcutaneous dose over 72 hrs; assay type: functional
Summary of the method: (§2)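 P. berghei (drug-sensitive) infected mice dosed once subcutaneously 72 h postinfection, compound in sesame or peanut oil. Read-out is the count of deaths on days 2–5 after infection, attributed to drug toxicity. Five animals per dose level, or 10 where indicated.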

Plasmodium berghei [3] = assay: Antimalarial activity as toxic deaths 2-5 days post infection for drug-sensitive Plasmodium berghei infected mice (Mus musculus) at 640 mg/kg subcutaneous dose over 72 hr; assay type: functional; summary of the method: as §2
Plasmodium berghei [4] = assay: Antimalarial activity as survivor numbers at day 60 against drug-sensitive Plasmodium berghei infected mice (Mus musculus) at 160 mg/kg subcutaneous dose after 72 hr; assay type: functional; summary of the method: as §1
Plasmodium berghei [5] = assay: Antimalarial activity as survivor numbers at day 60 for drug-sensitive Plasmodium berghei infected mice (Mus musculus) at 40 mg/kg over 72 hr; assay type: functional; summary of the method: as §1
Plasmodium berghei [6] = assay: Antimalarial activity as survivor numbers at day 60 for drug-sensitive Plasmodium berghei infected mice (Mus musculus) at 320 mg/kg subcutaneous dose over 72 hrs; assay type: functional; summary of the method: as §1
Plasmodium berghei [7] = assay: Antimalarial activity as survivor numbers at day 60 for drug-sensitive Plasmodium berghei infected mice (Mus musculus) at 40 mg/kg subcutaneous dose over 72 hr; assay type: functional; summary of the method: as §1
Plasmodium berghei [8] = assay: Antimalarial activity as survivor number at day 60 against drug-sensitive Plasmodium berghei infected mice (Mus musculus) at 160 mg/kg subcutaneous dose after 72 hr; assay type: functional; summary of the method: as §1
Plasmodium berghei [9] = assay: Antimalarial activity as change in MST against drug-sensitive Plasmodium berghei infected mice (Mus musculus) at 160 mg/kg subcutaneous dose after 72h; assay type: functional
Plasmodium berghei [10] = assay: Antimalarial activity as change in MST for drug-sensitive Plasmodium berghei infected mice (Mus musculus) at 40 mg/kg subcutaneous dose over 72 hr; assay type: functional
Plasmodium berghei [11] = assay: Antimalarial activity as change in MST against drug-sensitive Plasmodium berghei infected mice (Mus musculus) at 20 mg/kg subcutaneous dose after 72h; assay type: functional
Plasmodium berghei [12] = assay: Antimalarial activity as change in MST for drug-sensitive Plasmodium berghei infected mice (Mus musculus) at 640 mg/kg subcutaneous dose over 72 hr; assay type: functional
Plasmodium berghei [13] = assay: Antimalarial activity as change in MST for drug-sensitive Plasmodium berghei infected mice (Mus musculus) at 80mg/kg subcutaneous dose over 72h; assay type: functional
Plasmodium berghei [14] = assay: Antimalarial activity as survivor numbers at day 60 for drug-sensitive Plasmodium berghei infected mice (Mus musculus) at 320 mg/kg subcutaneous dose for 72 hr; assay type: functional; summary of the method: as §1
Plasmodium berghei [15] = assay: Antimalarial activity as change in MST for drug-sensitive Plasmodium berghei infected mice (Mus musculus) after 72 hrs at 320 mg/kg subcutaneous dose; assay type: functional
Plasmodium berghei [16] = assay: Antimalarial activity as change in MST against drug-sensitive Plasmodium berghei infected mice (Mus musculus) at 160 mg/kg subcutaneous dose after 72 hr; assay type: functional
Plasmodium berghei [17] = assay: Antimalarial activity as change in MST for drug-sensitive Plasmodium berghei infected mice (Mus musculus) at 80 mg/kg subcutaneous dose over 72 hr; assay type: functional
Plasmodium berghei [18] = assay: Antimalarial activity as change in MST against drug-sensitive Plasmodium berghei infected mice (Mus musculus) at 20 mg/kg subcutaneous dose after 72 hr; assay type: functional
Shigella sonnei [19] = assay: In vitro antibacterial activity against Shigella sonnei C-10.; assay type: functional
Summary of the method: (§3)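 Antibacterial testing in vitro by gradient-plate test. Read-out was the minimum inhibitory concentration, with values exceeding 25 reported as >25.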

Plasmodium berghei [20] = assay: In vivo antimalarial activity against drug-sensitive Plasmodium berghei in mice (Mus musculus) after 320 mg/kg subcutaneous dose for 72 hrs as survivors 60 days post infection
Escherichia coli [21] = assay: Tested in vitro against Escherichia coli Vogel. by gradient-plate test; assay type: functional; summary of the method: as §3
Plasmodium berghei [22] = assay: Antimalarial activity as survivor numbers at day 60 for drug-sensitive Plasmodium berghei infected mice (Mus musculus) at 640 mg/kg subcutaneous dose over 72 hr; assay type: functional; summary of the method: as §1
Staphylococcus aureus [23] = assay: In vitro antibacterial activity against […] U.C-76.; assay type: functional; summary of the method: as §3
Plasmodium berghei [24] = assay: Antimalarial activity as change in MST for drug-sensitive Plasmodium berghei infected mice (Mus musculus) at 40 mg/kg subcutaneous dose over 72hr; assay type: functional
[25] = test system: Mycobacterium tuberculosis; assay: In vitro antibacterial activity against Mycobacterium tuberculosis H37Rv.; assay type: functional
Summary of the method: (§4)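 Mycobacterium tuberculosis tested in vitro by gradient-plate test; minimum inhibitory concentration reported.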

Enterococcus faecalis [26] = assay: In vitro antibacterial activity against Streptococcus faecalis MGH-2.; assay type: functional; summary of the method: as §3
Staphylococcus aureus [27] = assay: In vitro antibacterial activity against […] S 18713.; assay type: functional; summary of the method: as §3
Pseudomonas aeruginosa [28] = assay: In vitro against Pseudomonas aeruginosa 28. by gradient-plate test; assay type: functional; summary of the method: as §3
Shigella sonnei [29] = assay: Compound was tested in vitro against Shigella sonnei C-10, by gradient-plate test; assay type: functional; summary of the method: as §3
Escherichia coli [30] = assay: Compound was tested in vitro against Escherichia coli Vogel, by gradient-plate test; assay type: functional; summary of the method: as §3
Pseudomonas aeruginosa [31] = assay: Compound was tested in vitro against Pseudomonas aeruginosa 28, by gradient-plate test; assay type: functional; summary of the method: as §3
Shigella sonnei [32] = assay: Compound was tested in vitro against Shigella sonnei C-10. by gradient-plate test.; assay type: functional; summary of the method: as §3
Escherichia coli [33] = assay: Compound was tested in vitro against Escherichia coli Vogel. by gradient-plate test.; assay type: functional; summary of the method: as §3
Staphylococcus aureus [34] = assay: Compound was tested in vitro against […] U.C-76. by gradient-plate test.; assay type: functional; summary of the method: as §3
Pseudomonas aeruginosa [35] = assay: Compound was tested in vitro against Pseudomonas aeruginosa 28. by gradient-plate test.; assay type: functional; summary of the method: as §3
Enterococcus faecalis [36] = assay: Compound was tested in vitro against Streptococcus faecalis MGH-2. by gradient-plate test.; assay type: functional; summary of the method: as §3
Staphylococcus aureus [37] = assay: Compound was tested in vitro against […] S 18713 by gradient-plate test.; assay type: functional; summary of the method: as §3
[38] = test system: Mycobacterium tuberculosis; assay: Compound was tested in vitro against Mycobacterium tuberculosis H37Rv. by gradient-plate test.; assay type: functional; summary of the method: as §4
Plasmodium berghei [39] = assay: Antimalarial activity as survivor numbers at day 60 against drug-sensitive Plasmodium berghei infected mice (Mus musculus) at 20 mg/kg subcutaneous dose after 72 hr; assay type: functional; summary of the method: as §1
Plasmodium berghei [40] = assay: Antimalarial activity as survivor numbers at day 60 for drug-sensitive Plasmodium berghei infected mice (Mus musculus) at 320 mg/kg subcutaneous dose over 72 hr; assay type: functional; summary of the method: as §1
Plasmodium berghei [41] = assay: Antimalarial activity as survivor number at day 60 for drug-sensitive Plasmodium berghei infected mice (Mus musculus) at 640 mg/kg subcutaneous dose over 72 hr; assay type: functional; summary of the method: as §1
Plasmodium berghei [42] = assay: Antimalarial activity as toxic deaths 2-5 days post infection for drug-sensitive Plasmodium berghei infected mice (Mus musculus) at 320 mg/kg subcutaneous dose over 72 hr; assay type: functional; summary of the method: as §2
Plasmodium berghei [43] = assay: Antimalarial activity as survivor numbers at day 60 for drug-sensitive Plasmodium berghei infected mice (Mus musculus) at 320 mg/kg over 72 hr; assay type: functional; summary of the method: as §1

`Nc1nc(N)c2c(Cl)c(NCc3ccc(Cl)c(Cl)c3)ccc2n1` showed a survivors at day 60 (Plasmodium berghei [1]) of 5, a toxic deaths (Plasmodium berghei [2]) of 5 and a toxic deaths (Plasmodium berghei [3]) of 5. For the same compound, the survivors at day 60 (Plasmodium berghei [4]) was 5 and the survivors at day 60 (Plasmodium berghei [5]) was 5.
Work on `Nc1nc(N)c2cc(S(=O)(=O)c3ccc4ccccc4c3)ccc2n1` yielded a survivors at day 60 (Plasmodium berghei [1]) of 5, a survivors at day 60 (Plasmodium berghei [6]) of 5 and a survivors at day 60 (Plasmodium berghei [7]) of 5. For the same compound, the survivors at day 60 (Plasmodium berghei [8]) was 5.
In the case of `CCN(CC)S(=O)(=O)c1ccc2nc(N)nc(N)c2c1`, the “Delta MST” value (Plasmodium berghei [9]) was 9.4 days, the “Delta MST” value (Plasmodium berghei [10]) was 3.3 days and the “Delta MST” value (Plasmodium berghei [11]) was 0.7 days. The “Delta MST” value (Plasmodium berghei [12]) was 5 days, the “Delta MST” value (Plasmodium berghei [13]) was 4.3 days and the “Delta MST” value (Plasmodium berghei [14]) was 5 days.
With `CC1(C)N=C(N)N=C(N)N1c1ccc(Cl)cc1.Cl` [CHLORCYCLOGUANIL HYDROCHLORIDE] the “Delta MST” value (Plasmodium berghei [15]) was 3 days, the “Delta MST” value (Plasmodium berghei [16]) was 5 days and the “Delta MST” value (Plasmodium berghei [10]) was 13.4 days. For the same compound, the “Delta MST” value (Plasmodium berghei [12]) was 5 days, the “Delta MST” value (Plasmodium berghei [17]) was 21.6 days and the “Delta MST” value (Plasmodium berghei [18]) was 7.9 days.
`Nc1nc(N)c2cc(S(=O)(=O)N3CCOCC3)ccc2n1` gave an MIC (Shigella sonnei [19]) of over 25 µg/mL, a survivors at day 60 (Plasmodium berghei [20]) of 5 and an MIC (Escherichia coli [21]) of over 25 µg/mL. The survivors at day 60 (Plasmodium berghei [22]) was 10, the MIC (Staphylococcus aureus [23]) was 2 µg/mL (≈ 6.47 µM) and the “Delta MST” value (Plasmodium berghei [24]) was 4.7 days. For the same compound, the MIC [25] was over 25 µg/mL, the MIC (Enterococcus faecalis [26]) was under 0.25 µg/mL and the “Delta MST” value (Plasmodium berghei [11]) was 1.7 days. For the same compound, the MIC (Staphylococcus aureus [27]) was over 25 µg/mL, the MIC (Pseudomonas aeruginosa [28]) was over 25 µg/mL and the survivors at day 60 (Plasmodium berghei [4]) was 10. For the same compound, the “Delta MST” value (Plasmodium berghei [13]) was 14.5 days.
In the case of `Nc1nc(N)c2cc(S(N)(=O)=O)ccc2n1`, the “Delta MST” value (Plasmodium berghei [9]) was 0.3 days, the MIC (Staphylococcus aureus [23]) was over 25 µg/mL and the MIC (Shigella sonnei [29]) was over 25 µg/mL. The “Delta MST” value (Plasmodium berghei [24]) was 0.1 days, the MIC (Enterococcus faecalis [26]) was over 25 µg/mL and the MIC (Escherichia coli [30]) was over 25 µg/mL. The “Delta MST” value (Plasmodium berghei [12]) was 0.3 days, the MIC (Staphylococcus aureus [27]) was over 25 µg/mL and the MIC (Pseudomonas aeruginosa [31]) was over 25 µg/mL.
In the case of `Nc1nc(N)c2cc(S(=O)(=O)N3CCc4ccccc4C3)ccc2n1`, the MIC (Shigella sonnei [32]) was over 25 µg/mL, the “Delta MST” value (Plasmodium berghei [15]) was 3.9 days and the MIC (Escherichia coli [33]) was over 25 µg/mL. For the same compound, the MIC (Staphylococcus aureus [34]) was over 25 µg/mL, the MIC (Pseudomonas aeruginosa [35]) was over 25 µg/mL and the “Delta MST” value (Plasmodium berghei [16]) was 0.7 days. The MIC (Enterococcus faecalis [36]) was over 25 µg/mL, the MIC (Staphylococcus aureus [37]) was over 25 µg/mL and the “Delta MST” value (Plasmodium berghei [10]) was 0.3 days. For the same compound, the “Delta MST” value (Plasmodium berghei [12]) was 6.3 days, the “Delta MST” value (Plasmodium berghei [17]) was 0.7 days and the “Delta MST” value (Plasmodium berghei [18]) was 0.3 days. For the same compound, the MIC [38] was over 25 µg/mL.
`CCc1nc(N)nc(N)c1-c1ccc(Cl)cc1` [PYRIMETHAMINE] was tested, and the “Delta MST” value (Plasmodium berghei [39]) was 7.7 days, the survivors at day 60 (Plasmodium berghei [1]) was 3 and the survivors at day 60 (Plasmodium berghei [40]) was 2. The “Delta MST” value (Plasmodium berghei [10]) was 1 days, the toxic deaths (Plasmodium berghei [3]) was 2 and the survivors at day 60 (Plasmodium berghei [4]) was 5. It also gave a survivors at day 60 (Plasmodium berghei [41]) of 1 and a toxic deaths (Plasmodium berghei [42]) of 3.
In the case of `CN(C)S(=O)(=O)c1ccc2nc(N)nc(N)c2c1`, the “Delta MST” value (Plasmodium berghei [9]) was 15.9 days, the “Delta MST” value (Plasmodium berghei [10]) was 8.7 days and the “Delta MST” value (Plasmodium berghei [43]) was 5 days. The “Delta MST” value (Plasmodium berghei [11]) was 7.3 days and the “Delta MST” value (Plasmodium berghei [13]) was 16.1 days.
